This is an account of results in ChEMBL document CHEMBL2384933, “Vitexin inhibits inflammatory pain in mice by targeting TRPV1, oxidative stress, and cytokines” (J Nat Prod, 2013).

The test system of series [1] is Mus musculus. Put plainly: Antinociceptive activity in Swiss mouse assessed as inhibition of carrageenan-induced thermal hyperalgesia at 1 mg/kg, ip administered 30 mins prior to carrageenan-challenge measured after 1 to 5 hrs by hot plate test. Format: functional, organism-based. The arrangement: dose 1 mg/kg. In a few lines:
(§1)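 Doses of 1–10 mg/kg given ip 30 min before intraplantar carrageenan (300 μg/paw). Hot plate held at 55 °C; latency to jump or lick paws recorded at 1, 3 and 5 h, with a 30 s cutoff. Two baseline latencies taken at least 10 min apart. Six mice per group.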

Series [2] relates to Mus musculus. The series is described as follows: Hepatotoxicity in Swiss mouse assessed as change in plasma AST level at 10 mg/kg, ip for 7 days. The format is toxicity, organism-based. The arrangement: dose 10 mg/kg, route intraperitoneal. The settings on record: in vivo, 168 h. In a few lines: (§2)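 Mice dosed daily ip at 10 mg/kg for 7 days; vehicle was saline or Tris/HCl pH 8.0. Plasma AST and ALT measured with a diagnostic kit.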

The test system of series [3] is Mus musculus. Put plainly: Antinociceptive activity in Swiss mouse assessed as decrease in formalin-induced time spent for licking paw at 10 mg/kg, ip administered 30 mins prior to formalin-challenge measured after 30 mins. The format is functional, organism-based. The arrangement: dose 10 mg/kg. In a few lines: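 Given ip 30 min before intraplantar formalin (25 μL of 1.5% in saline). Paw flinches and licking time recorded from 0 to 30 min in 5-min bins, covering the first (0–5 min) and second (10–30 min) phases. Six mice per group; representative of two experiments.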

Series [4] concerns Mus musculus. Put plainly: Antinociceptive activity in Swiss mouse assessed as inhibition of acetic acid-induced writhing response at 10 mg/kg, ip administered 30 mins prior to acetic acid-challenge measured for 20 mins. The format is functional, organism-based. More on the design: dose 10 mg/kg. In a few lines: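 Doses of 0.3–10 mg/kg given ip in saline 30 min before ip acetic acid (0.8% v/v in saline, 10 mL/kg). Cumulative abdominal writhing counted over 20 min and presented in 2-min intervals. Six mice per group; representative of two experiments.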

In series [5] the test system is Mus musculus. The series is described as follows: Antinociceptive activity in Swiss mouse assessed as inhibition of complete Freund's adjuvant-induced paw flinching at 10 mg/kg, ip administered 30 mins prior to complete Freund's adjuvant-challenge measured after 30 mins. The arrangement: dose 10 mg/kg. Format: functional, organism-based. In a few lines: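 Dosed ip 30 min before intraplantar CFA (10 μL/paw). Flinches and licking time of the injected paw counted over 0–30 min and expressed as totals for 30 min. Six mice per group; representative of two experiments.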

For series [6], the system named is Mus musculus. The series is described as follows: Antinociceptive activity in Swiss mouse assessed as inhibition of capsaicin-induced paw flinching at 10 mg/kg, ip administered 30 mins prior to capsaicin-challenge measured after 5 mins. The format is functional, organism-based. More on the design: dose 10 mg/kg. In a few lines:
(§3)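 Pretreatment ip 30 min before intraplantar capsaicin (1.6 μg/paw), given after an adaptation period. Mice observed individually for 5 min afterwards. Total flinches and time spent licking the injected paw were scored. Six mice per group; representative of two experiments; one-way ANOVA with Tukey's test.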

In series [7] the test system is Mus musculus. The series is described as follows: Antioxidant activity in Swiss mouse assessed as prevention of carrageenan-induced decrease in 2,2'-Azinobis(3-ethylbenzothiazoline 6-sulfonic acid) scavenging ability at 10 mg/kg, ip administered 30 mins prior to carrageenan-challenge measured after 3 hrs by spectrophotometric analysis. Format: functional, organism-based. More on the design: dose 10 mg/kg. In a few lines: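 Given at 10 mg/kg ip 30 min before intraplantar carrageenan; plantar skin taken at 3 h, two mice pooled per sample. Tissue homogenized in 1.15% KCl. FRAP: 37 °C for 30 min, absorbance at 595 nm. ABTS: diluted to A730 0.80 in PBS pH 7.4, read at 730 nm after 6 min. Both expressed as Trolox equivalents/mg tissue (Trolox standard 1.5–30 μmol/L final).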

The test system of series [8] is Mus musculus. Put plainly: Antinociceptive activity in Swiss mouse assessed as inhibition of carrageenan-induced thermal hyperalgesia at 3 to 10 mg/kg, ip administered 30 mins prior to carrageenan-challenge measured after 1 to 5 hrs by hot plate test. Format: functional, organism-based. In a few lines: as §1
Series [9] has as its system Mus musculus. The series is described as follows: Antioxidant activity in Swiss mouse assessed as prevention of carrageenan-induced decrease in GSH levels at 10 mg/kg, ip administered 30 mins prior to carrageenan-challenge measured after 3 hrs by UV-vis spectrophotometric analysis. More on the design: dose 10 mg/kg. The format is functional, organism-based. In a few lines: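 Given at 10 mg/kg ip 30 min before intraplantar carrageenan (300 μg/paw); plantar skin taken at 3 h, four paws pooled per sample. Tissue homogenized in 0.02 M EDTA with TCA and centrifuged. Supernatant reacted with DTNB in Tris 0.4 M pH 8.9; absorbance read at 412 nm after 5 min. Reported as nmol GSH/mg tissue. Three pools per experiment.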

The test system of series [10] is Mus musculus. Put plainly: Neurotoxicity in Swiss mouse assessed as change in motor response at 10 mg/kg, ip after 5.5 hrs by rotarod test (reference value: 180 seconds). Format: toxicity, organism-based. More on the design: dose 10 mg/kg, route intraperitoneal. The settings on record: in vivo. In a few lines: (§4)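 Rota-rod with a 2.5 cm bar at 22 rpm. Mice pre-selected 24 h earlier by staying on the bar for two consecutive 180 s periods. Given 10 mg/kg ip (vehicle 2% DMSO in saline) and tested at 1.5, 3.5 and 5.5 h, with a 180 s cutoff. n = 6.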

The test system of series [11] is Mus musculus. Put plainly: Toxicity in Swiss mouse assessed as change in myeloperoxidase activity in stomach at 10 mg/kg, ip for 7 days by spectrophotometric analysis. More on the design: dose 10 mg/kg, route intraperitoneal. Format: organism-based. The settings on record: in vivo, 168 h. In a few lines: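 Mice dosed daily ip at 10 mg/kg for 7 days. Stomach homogenized in 50 mM phosphate buffer pH 6.0 with 0.5% HTAB and centrifuged at 16100g. Supernatant mixed with o-dianisidine (0.167 mg/mL) and 0.015% H2O2; read at 450 nm three times within 1 min. Activity expressed as neutrophils ×10⁴/mg tissue against a neutrophil standard curve.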

In series [12] the test system is Mus musculus. The series is described as follows: Antinociceptive activity in Swiss mouse assessed as inhibition of carrageenan-induced mechanical hyperalgesia at 10 mg/kg, ip administered 30 mins prior to carrageenan-challenge measured after 1 to 5 hrs by electronic pressure-meter test. The arrangement: dose 10 mg/kg. Format: functional, organism-based. In a few lines: (§5)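 Doses of 1–10 mg/kg given ip 30 min before intraplantar carrageenan (300 μg/paw). Electronic pressure-meter applied to mice on a wire grid floor; paw withdrawal with flinching was the end point, and each value is the average of three readings. Result reported as Δ withdrawal threshold (g) from baseline at 1, 3 and 5 h. Six mice per group; two-way ANOVA.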

Series [13] deals with Mus musculus. Put plainly: Antiinflammatory activity in Swiss mouse assessed as inhibition of carrageenan-induced IL-1beta production 10 mg/kg, ip administered 30 mins prior to carrageenan-challenge measured after 3 hrs by ELISA. The arrangement: dose 10 mg/kg. Format: functional, organism-based. Particulars: at 10 mg/kg. In a few lines:
(§6)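 Compound given ip in saline 30 min before intraplantar carrageenan (300 μg/paw). Paw skin taken 3 h later and homogenized in 500 μL buffer with protease inhibitors. TNF-α, IL-1β, IL-6, IL-33 and IL-10 measured by ELISA, reported as pg/100 mg tissue. Saline-injected paws served as controls. Six mice per group; representative of two experiments.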

For series [14], the system named is Mus musculus. Put plainly: Antiinflammatory activity in Swiss mouse assessed as inhibition of carrageenan-induced IL-33 production 10 mg/kg, ip administered 30 mins prior to carrageenan-challenge measured after 3 hrs by ELISA. The format is functional, organism-based. The arrangement: dose 10 mg/kg. The settings on record: at 10 mg/kg. In a few lines: as §6

Series [15] concerns Mus musculus. Put plainly: Antinociceptive activity in Swiss mouse assessed as decrease in capsaicin-induced time spent for licking paw at 10 mg/kg, ip administered 30 mins prior to capsaicin-challenge measured after 5 mins. Format: functional, organism-based. More on the design: dose 10 mg/kg. In a few lines: as §3
In series [16] the test system is Mus musculus. Put plainly: Neurotoxicity in Swiss mouse assessed as change in motor response at 10 mg/kg, ip after 1.5 hrs by rotarod test (reference value: 180 seconds). Format: toxicity, organism-based. More on the design: dose 10 mg/kg, route intraperitoneal. Particulars: in vivo. In a few lines:
as §4

For series [17], the system named is Mus musculus. Put plainly: Hepatotoxicity in Swiss mouse assessed as change in plasma ALT level at 10 mg/kg, ip for 7 days. Format: toxicity, organism-based. More on the design: dose 10 mg/kg, route intraperitoneal. Particulars: in vivo, 168 h. In a few lines:
as §2

Series [18] concerns Mus musculus. Put plainly: Antinociceptive activity in Swiss mouse assessed as inhibition of carrageenan-induced mechanical hyperalgesia at 1 to 3 mg/kg, ip administered 30 mins prior to carrageenan-challenge measured after 3 hrs by electronic pressure-meter test. Format: functional, organism-based. In a few lines:
as §5

Active and inactive are the calls of the source.

With `O=c1cc(-c2ccc(O)cc2)oc2c([C@@H]3O[C@H](CO)[C@@H](O)[C@H](O)[C@H]3O)c(O)cc(O)c12` [VITEXIN], the inhibition result in the series on Mus musculus [1] is “inactive”. For the same compound, the Activity result in the series on Mus musculus [2], with Mus musculus [11] and with Mus musculus [17] was “Non-toxic” in each case. The inhibition result in the series on Mus musculus [3], with Mus musculus [4], in the series with Mus musculus [5], in the series with Mus musculus [6], in the series on Mus musculus [8] and with Mus musculus [12] was “Active” in each case. Also, the inhibition entry with Mus musculus [13], in the series on Mus musculus [14], in the series on Mus musculus [15] and in the series on Mus musculus [18] was “Active” in each case. Also, the result in the series on Mus musculus [7] and in the series on Mus musculus [9] was Active. Besides, the Time in the series with Mus musculus [10] and in the series with Mus musculus [16] was 180 s in each case.
